Assay results as given in the EternaBench riboswitch data.

Test system: MS2 coat protein
Assay: apparent Kd, MS2 coat protein; higher = weaker binding; RNA-MaP array; FMN 200 µM where present
Outline: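 Two titrations, one without ligand and one with constant ligand, were run with SNAP-549-labelled MS2 coat protein from 0.7 or 1.5 nM, doubling to 3 µM. The targets were designs transcribed by stalled E. coli RNA polymerase on Illumina sequencing-chip clusters, in 100 mM Tris-HCl pH 7.5, 80 mM KCl, 4 mM MgCl2, BSA, DTT, yeast tRNA and Tween-20. The apparent Kd is the median of filtered per-cluster binding-curve fits, with green signal normalised to red-channel RNA signal and control-cluster median Fmax.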

[1] = designed as: ON switch for flavin mononucleotide, no ligand
[2] = ligand present: flavin mononucleotide, designed as: ON switch for flavin mononucleotide
[3] = designed as: OFF switch for flavin mononucleotide, no ligand
[4] = ligand present: flavin mononucleotide, designed as: OFF switch for flavin mononucleotide

| Sequence | apparent Kd [1] [nM] | apparent Kd [2] [nM] | apparent Kd [3] [nM] | apparent Kd [4] [nM] |
| --- | --- | --- | --- | --- |
| GAGUGACACCAGAAGGGCCAGGAAAGAACACUGGUAGGAUAUGGAGCGCCCUCGUAACGACCGACAUGAGGAUCACCCAUGUCC | 117 | 28.1 | – | – |
| GGAUAGGACAGAGGAUAUACAGAUAGGAUCUACUAUCAAACAGUCCUGACAUGAGGAUCACCCAUGUAGAAGGCUGUCCUAUCG | – | – | 21.9 | 107 |
| AUCAUCUUGUCAGGAUAUGCGUGUCGACGAAAGUAGACAAUCUUGAUAACAUGAGGAUCACCCAUGUAGAAGGGACGAGAUGAU | – | – | 21.6 | 24.5 |
| CGCUACGUUUCGUAGCAGUGUCAUCGAGAAGGCCCUGACAUGAGGAUCACCCAUGUUAAAACACAGGAGGAUAUCGAUGAUACA | 4.39 | 4.56 | – | – |
| UCUUAUUGCAAGGAUAUGCAAAUUAUUAUUAAUGCAGAAGGUGCUACAUGAGGAUCACCCAUGUUUCCGGGUUU | – | – | 45 | 161 |
| UUUUAUUAGUAAGGAUAUACUAGCGAUGAGCUUGUAGAAGGUACAGUCUUAUGUAUAACAUGUUAACAUGAGGAUCACCCAUGU | 38.6 | 22.4 | – | – |
| AGUCGGAGCAGAGGAUAUACAUGAGGAUCACCCAUGUAAUAAAGUGAAGCCUGGUAACAGGCAAUGUAGAAGGCUGCUCCGACA | – | – | 11.3 | 77.7 |
| AUAGAAGACUAGAAGGACCUAGUUGUAUAUUGUCGAGGUAUAUAAUUAGGUAGGAUAUGGGACAUGAGGAUCACCCAUGUCUUG | 8.27 | 7.5 | – | – |
| AUAGUACAUGAGGAUCACCCAUGUCAGGAUAUCGGAUGUGACAUGAAAAAAAUGUUAAUGAGAAGGGACUAUAA | – | – | 43.6 | 49 |
| GAGGGUUAAGGAUAUACAUGAGGAUCACCCAUGUAUGGCAAGCCAUAAUCCUCAUUAAGUAGAAGGUAACCUUC | – | – | 11.7 | 15.3 |
| GGAUGACAAAGUCAUCCAAAUCGAACAUGAGGAUCACCCAUGUAGGAUAUCCUACUCAAAGAGUAGGAGAAGGACAUGUGCUUU | – | – | 53.1 | 178 |
| ACGCUUUGGGAGAAGGUACGUUAAAUUUUUUCCACAUGAGGAUCACCCAUGUAAGGAUAUCCCAUCGUUAAAUAGUCUUCAGCA | – | – | 9.45 | 9.02 |
| AGGGAGGGCGUGGAGGCGGAGGGACGAGAAGGUACACAUGAGGAUCACCCAUGUAGAGUGGGAGGUAAGGAUAUUGGAUGGUGG | 101 | 66.9 | – | – |
| AGUAAGAUGCAGAAGGUGUCAGCGAGAGCUGCGACAUGAGGAUCACCCAUGUGUCGGUGACGACACAAGGAUAUGCAUCUUACA | 407 | 227 | – | – |
| GAUGUAUUCGUAGGAUAUCCGUCGCCACCGUGUGGAGAAGGACGAACAUGAGGAUCACCCAUGUAUCAUGGUGUAGACACUUUC | – | – | 142 | 190 |
| GUAGCUAUCGGAGGAUAUUCAUGAAACAUGAGGAUCACCCAUGUUAAAUUGGGAGAAGGCCGAUAGCUACAAGAGCGAAAGCUC | 7.5 | 5.32 | – | – |
| UAAAAGUAGGUAGGAUAUCAUCACGGAAGAUCCUGGAUACUUAGUACAUGAGGAUCACCCAUGUAUGAGAAGGACCAGUGUUUG | – | – | 12.5 | 14.8 |
| GCACUUAAAAUUGAACCGUUUCGAACAUGAGGAUCACCCAUGUAGGAUAUGCUAAAAGUUGUGAUGCAGAAGGACAAUAAGUGC | – | – | 6.82 | 6.67 |
| GUUUUACAUGAGGAUCACCCAUGUGAGGAUAUAUUGUUAUUUUUAAUAUUUUUUAGUGGUAGAAGGCGCGUGAU | – | – | 31.4 | 26 |
| CCGAGUAGCGCAGGAUAUGACUUGGUUGUUUGGUCAGAAGGGUGAUUCUCGGUAAGAAACAGGACAUGAGGAUCACCCAUGUCA | 102 | 24.9 | – | – |
| AAGUAUAGAGGAUAUACAUAGAUACAGAUUCAUGUAGAACUACAUGAGGAUCACCCAUGUAGAAGGCUAUACUA | – | – | 30.2 | 159 |

| Sequence | apparent Kd [1] [nM] | apparent Kd [2] [nM] | apparent Kd [3] [nM] | apparent Kd [4] [nM] |
| --- | --- | --- | --- | --- |
| ACAUGAGGAUCACCCAUGUGAAAAGAAUGGCUGACACAGAGAUAGGAUAUAUGUGCAUAUCAAACAUAGAAGGGUCAUGACUGG | – | – | 30.3 | 30.2 |
| UUAUUAUAUGUAGGAUAUGCAUAUUAUUAUUAUGCAGAAGGACAUGAGGAUCACCCAUGUAUAUUAUUAUUAUAUAUUGUAUAU | – | – | 27.8 | 43.2 |
| CCAUGCGGAUGAGGAUAUUCAUCCAUGAGGAUAGAAGAAGGCAUACAUGAGGAUCACCCAUGUAUACGCAUGAGGAUCCCUUAC | – | – | 27.3 | 22.3 |
| UUGCGGUAGGAGAAGGACAGAGGCGGAAACACAAACAUGAGGAUCACCCAUGUAGGAUAUCCUACCUAACGCGGAUCCCUCCAG | – | – | 11.1 | 34.6 |
| CGCUAUGACAUAGGAUAUUGAUACAUGAGGAUCACCCAUGUCAACCAUGAAGCUCGAAUUGUUGACAAGAAGGAUGUGGUAGCG | 157 | 72.9 | – | – |
| GGUUCACGAGGAUAUCGAUUUUAGUACAUGAGGAUCACCCAUGUUGUCCAGGUUUCGAUUCGAGAAGGCGUGAACC | – | – | 22.8 | 22.5 |
| UGAUACCAAGGAUAUACAUGAGGAUCACCCAUGUCGGACCGAUGUGUCUCCUCCUGCUGUAGAAGGUGGAAAAU | – | – | 39.9 | 55.6 |
| UUUGAUUGCACAGGAUAUUGUCAUUUGAGUUGUCAAGAAGGGUGUACAUGAGGAUCACCCAUGUAAUGGUUGCCUCGCUGACUU | – | – | 95.7 | 272 |
| UUCGUGUAAGGAUAUACGACCCAUCCCAUUGGGAUGGGCACGUAGAAGGUACAUGAGGAUCACCCAUGUGCUCC | – | – | 26.8 | 167 |
| CCUCUACAUGAGGAUCACCCAUGUGAGGAUAUCUCGGAGCAGCCACUUAAGGCACUCCAGAGAAGGCACGUGUA | – | – | 18 | 25.7 |
| UUAUUACAUGAGGAUCACCCAUGUGAGGAUAUCGAUGUAACUAGCAGCGUGCGGGACUCGAGAAGGCACUUGGA | – | – | 61.1 | 144 |
| UUUCUCGGCGAGAAGGGAGUACAUGAGGAUCACCCAUGUGGUCCAUGGAGCUCAGGAUAUCGCGAGGUCGAUGUCGACGGAGUA | – | – | 127 | 231 |
| GGAAAUCAUGUAGGAUAUGCAUGGCGAAGCUACGCAGAAGGACAUGAGGAUCACCCAUGUUAAAGCUACCGAGUUCGGUGGCAA | – | – | 180 | 148 |
| AGCUGGAGAGGAUAUACGUGAGUGAUAAAAGUCUGAUAACUACAUGAGGAUCACCCAUGUAGAAGGCUCUGGCA | – | – | 66.2 | 19.4 |
| GUCAGCUCGUGAGGAUAUACAACACUGCUUCGGCAGUGUAUUAGGAUCACAUGAGGAUCACCCAUGUAGAAGGCACGAGCUGAU | – | – | 16.3 | 323 |
| AGAUAGUUAUAACGCCAUCCCUACAUGAGGAUCACCCAUGUGCAGGAUAUAGGCUUGAAGCAGACCUAGAAGGGCACAGGCUGA | – | – | 8.34 | 22.2 |
| ACGAAGAUACAGAAGGGUAUAUUAGUUAAUUAUAAUUUGGUUAUGCACUACAGGAUAUGUUUAACAUGAGGAUCACCCAUGUUC | 13.9 | 10.8 | – | – |
| ACAUGAUUCAAGAAGGAUGUAUUUGAUUUGAUCAUAGGAUAUUGUUAUUUUGUUUACUCUAAUAACAUGAGGAUCACCCAUGUA | 14.4 | 10.4 | – | – |
| GCCAGAGCAGGAUAUCUAAUAUGUCACAUGAGGAUCACCCAUGUCCAGCGAAAGCUGGAGGGAGAAGGGCUCUGGC | – | – | 65.6 | 24.4 |
| AUGCUAGUGUGAGGAUAUUAGGCUACAUGAGGAUCACCCAUGUUGAUCAUGAGGAUCACCCAUGAUAAGAAGGUACAUUAGCAU | – | – | 88.1 | 108 |
